In assay [1] the test system is Plasmodium berghei. Kind of assay: Antimalarial activity against Plasmodium berghei infected in mouse assessed as mouse mean survival time at 50 mg/kg, po. It is filed as functional.
A short description of assay [2]: Selectivity index, ratio of IC50 for mouse macrophages to IC50 for Plasmodium falciparum.
In assay [3] the test system is Plasmodium berghei. Kind of assay: Antimalarial activity against Plasmodium berghei infected in mouse assessed as suppression of parasitemia at 10 mg/kg, po by Peters 4 day suppressive test. It counts as functional. The settings on record: 96 h.
Assay [4] has as its system Plasmodium falciparum. Kind of assay: Antiplasmodial activity against Plasmodium falciparum. It counts as functional, organism-based. A digest of the protocol: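 P. falciparum (K1 and 3D7) kept in continuous Trager–Jensen culture and tested at 1–2% initial parasitemia and 3% hematocrit. DMSO stocks (5 mg/mL) were diluted in complete medium across a 100–0.006 range and tested in triplicate for 48 h at 37°C. Growth was read by optical microscopy as IGP% = 100[1 − (parasitemia with sample / untreated control parasitemia)].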

Assay [5] has as its system Plasmodium falciparum. Kind of assay: Antiplasmodial activity against drug susceptible Plasmodium falciparum 3D7 NF54 isolate in human erythrocytes assessed as growth inhibition after 48 hrs by optical microscopy. It counts as functional, organism-based. The settings on record: 3D7 NF54, 48 h. A digest of the protocol: (§1)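 Parasites were kept in continuous culture by the Trager and Jensen method. The microtest used 1–2% initial parasitemia and 3% hematocrit. Samples came from 5 mg/mL DMSO stocks, serially diluted in complete medium and added to parasitized red cells in triplicate. Plates were incubated 48 h at 37°C and read by optical microscopy. Growth inhibition % = 100[1 − (parasitemia with sample/parasitemia of untreated controls)].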

Assay [6] can be described thus: Cytotoxicity against mouse macrophages after 18 hrs by MTT assay. It is filed as cell-based. As to conditions: Macrophage.
Assay [7] relates to Plasmodium falciparum. Kind of assay: Antiplasmodial activity against multi-drug resistant Plasmodium falciparum K1 in human erythrocytes assessed as growth inhibition after 48 hrs by optical microscopy. It is filed as functional, organism-based. The settings on record: K1, 48 h. A digest of the protocol: as §1
The subject of assay [8] is MRC5. Nature of the assay: Cytotoxicity against human MRC5 cells after 48 hrs by Alamar blue assay. It counts as cell-based. As to conditions: MRC5, 48 h. In short, it runs like this: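 MRC-5 fetal lung fibroblasts were grown in DMEM with 10% FBS, 2 mM glutamine and penicillin/streptomycin at 37°C under 5% CO2, seeded at 10^4 cells/well, and dosed with DMSO-dissolved compounds after 24 h for 48 h. Negative controls had 0.1% DMSO. Alamar Blue was added 2 h before the end, with fluorescence read at 530–560 nm excitation and 590 nm emission.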

The test system of assay [9] is Plasmodium berghei. Kind of assay: Antimalarial activity against Plasmodium berghei infected in mouse assessed as suppression of parasitemia at 50 mg/kg, po after 5 to 7 days. It counts as functional.
Assay [10] deals with Plasmodium berghei. Kind of assay: Antimalarial activity against Plasmodium berghei infected in mouse assessed as suppression of parasitemia at 10 mg/kg, po after 5 to 7 days. It is filed as functional.
The test system of assay [11] is Plasmodium berghei. Kind of assay: Antimalarial activity against Plasmodium berghei infected in mouse assessed as total elimination of parasitemia at 50 mg/kg, po after 5 to 7 days. It counts as functional, organism-based. Also on record: dose 50 mg/kg.

SMILES strings stand for the structures. Counter-ions that a name gives are not always drawn. Activity calls are given as the source filed them. The rule behind the calls is not given here. A value given as a limit tells only on which side of the number the result lay.

The values below come from ChEMBL document CHEMBL3286184, “Antiplasmodial activity of synthetic ellipticine derivatives and an isolated analog” (Bioorg Med Chem Lett, 2014).

Regarding `Cc1c2ccncc2c(C)c2c1[nH]c1ccccc12` [ELLIPTECINE], in [1], the MST was above 40 days. Moreover, the “Ratio IC50” value in [2] is on record as above 290. In addition, the inhibition in vivo (commonly the percentage by which the read-out fell short of the control) at 10 mg/kg in assay [3] was 70%. The IC50 (in general, the midpoint of a concentration-inhibition curve) in assay [4] (Plasmodium falciparum) was 1130 nM; in [5], 350 nM; in [6], above 140 µM; in assay [7], 810 nM.
`COc1ccc2[nH]c3c(C)c4ccncc4c(C)c3c2c1`: it took 1150 nM to reach half-maximal inhibition in assay [4] (Plasmodium falciparum) (IC50).
Turning to `Cc1c2c(c(C)c3c1[nH]c1ccccc13)CN(C)CC2`, the IC50 was above 50 µg/mL in [8], 13000 nM in [5] and 4200 nM in assay [7].
The like results for `Cc1c2ccncc2c(C)c2c1[nH]c1c([N+](=O)[O-])cccc12` were, in that order, above 50 µg/mL, 17000 nM and 13000 nM.
The compound `Cc1c2ccncc2c(C)c2c1[nH]c1ccc(O)cc12` gave a half-maximal inhibitory concentration (IC50) in assay [4] (Plasmodium falciparum) of 300 nM.
Take `Cc1c2ccncc2c(C)c2c1[nH]c1ccc([N+](=O)[O-])cc12`: the IC50 in assay [7] was determined as 550 nM.
In assay [6], `CCN(CC)CCCC(C)Nc1ccnc2cc(Cl)ccc12` (stereo not drawn) [CHLOROQUINE PHOSPHATE] showed an IC50 above 140 µM.
For `Cc1c2ccncc2c(C)c2c1[nH]c1ccccc12` [listing 1 of 2 here], the IC50 in assay [4] amounted to 600 nM.
`Cc1nccc2c(C)c3[nH]c4ccccc4c3cc12`: the “Ratio IC50” value in assay [2] is recorded as above 290. Moreover, the IC50 in [5] is 1200 nM; in assay [6] it was above 140 µM. Besides, the inhibition in vivo at 50 mg/kg in [9] is 90%. In addition, the inhibition in vivo at 10 mg/kg in assay [10] stood at 48%.
Take `C=C[C@H]1CN2CC[C@H]1C[C@H]2[C@H](O)c1ccnc2ccc(OC)cc12` [QUININE SULFATE]: the IC50 in [5] was 150 nM; in assay [6], above 140 µM; in [7] it was 120 nM.
With `Cc1c2ccncc2c(C)c2c1[nH]c1ccccc12` [listing 2 of 2 here], the inhibition result in [11] was “Active”.
For the compound `Cc1c2c(c(C)c3c1[nH]c1ccccc13)C=NCC2`, half-maximal inhibition in assay [4] (Plasmodium falciparum) (IC50) was put at 1010 nM.
